Reference: ChEMBL document CHEMBL5154945, “Discovery and Optimization of Pyrrolopyrimidine Derivatives as Selective Disruptors of the Perinucleolar Compartment, a Marker of Tumor Progression toward Metastasis” (J Med Chem, 2022)
pIC50: −log10 of the molar value. Values joined by “and” are separate entries in the source; they are usually repeats but may differ in a detail not shown here. Equal values may be shown once.

Legend:
PC-3M = assay: Anticancer activity in human PC-3M cells expressing PTB/GFP fusion protein assessed as perinucleolar compartment disassembly and measured after 24 hrs by Hoechst 33342 staining based microscopic method; format: functional, cell-based; conditions: for pIC50: read-out: IC50; for IC50: read-out: pIC50 (converted)
Procedure, shortened: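 Imaged by high-content microscopy. Nuclei with PNC spots ≥3 and >0 scored positive. PNC prevalence % = PNC-positive nuclei/total nuclei ×100, normalized to DMSO (0% activity) and 0% PNC (−100%). IC50 from concentration-response.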

[1] = Cytotoxicity against human PC-3M cells expressing PTB/GFP fusion protein assessed as reduction in ATP level and measured after 24 to 48 hrs by ATPlite luminescence assay; format: toxicity, cell-based
[2] = Permeability of the compound at pH 7.4 incubated for 30 mins by UV plate reader based PAMPA assay; conditions: for permeability: pampa, pH 7.4, 0.5 h
[3] = Microsomal stability in CD1 mouse liver microsomes assessed as half life measured upto 60 mins in presence of NADPH by LC-MS analysis; conditions: for t1/2: mouse, microsomes, 1 h; for half-life at 1 h: CD1, mouse, liver microsomes
[4] = Kinetic solubility of compound
in vitro = conditions: human, PC-3M cells expressing PTB/GFP fusion protein

pIC50 (PC-3M) | permeability [2] | t1/2 [3] | IC50 (PC-3M) | solubility kinetic [4] | half-life at 1 h [3] | Papp at 0.5 h ([2]; PAMPA, pH 7.4) | Structure (SMILES) | pIC50 [1] | selectivity ratio (in vitro)
< 4.70 | 327.5 10^-6 cm/s | 11.2 min | – | – | – | – | N#Cc1c(-c2ccccc2)c(-c2ccccc2)n(Cc2ccccc2)c1/N=C/N[C@H]1CC[C@H](O)CC1 | – | –
– | > 1000 10^-6 cm/s | 38.2 min | 302 nM | 75 µM and 36 µg/mL | – | – | N=c1c2c(-c3ccccc3)c(-c3ccccc3)n(Cc3ccccc3)c2ncn1C1CCC(=O)CC1 | – | –
– | 1246.89 10^-6 cm/s | – | 631 nM | – | 120 min | – | N=c1c2c(-c3ccccc3)c(-c3ccccc3)n(Cc3ccc(OC(F)(F)F)cc3)c2ncn1[C@H]1CC[C@H](O)CC1 | – | –
4.90 | 294.4 10^-6 cm/s | 77.9 min | – | – | – | – | CN(C)CCCn1cnc2c(c(-c3ccccc3)c(-c3ccccc3)n2CCc2ccccc2)c1=N | – | –
– | > 1000 10^-6 cm/s | 72 min | 955 nM | – | – | – | N=c1c2c(-c3ccccc3)c(-c3ccccc3)n(Cc3ccc(OC(F)(F)F)cc3)c2ncn1C1CCOCC1 | – | –
6.49 | > 1000 10^-6 cm/s | 29.6 min | 316 nM | 18 µM and 8.3 µg/mL | – | – | N=c1c2c(-c3ccccc3)c(-c3ccccc3)n(Cc3ccccc3)c2ncn1C1CCOCC1 | – | –
< 4.70 | > 1000 10^-6 cm/s | 58.7 min | – | – | – | – | COc1ccc(-c2c(-c3ccc(OC)cc3)n(Cc3ccccc3)c3ncn(C4CCOCC4)c(=N)c23)cc1 | – | –
5.00 | 1229.2 10^-6 cm/s | 7.3 min | – | – | – | – | N=c1c2c(-c3ccccc3)c(-c3ccccc3)n(CCc3ccccc3)c2ncn1CC1CCOCC1 | – | –
– | > 1000 10^-6 cm/s | 8.4 min | 7940 nM | – | – | – | N=c1c2c(-c3ccccc3)c(-c3ccccc3)n(CCc3ccccc3)c2ncn1CC1CCCO1 (stereo not drawn) | – | –

More lines, now with the values behind:

Structure (SMILES) | pIC50 (PC-3M) | permeability [2] | t1/2 [3] | IC50 (PC-3M) | solubility kinetic [4] | half-life at 1 h [3] | Papp at 0.5 h ([2]; PAMPA, pH 7.4) | pIC50 [1] | selectivity ratio (in vitro)
COc1cccc2c1C(=O)c1c(O)c3c(c(O)c1C2=O)C[C@@](O)(C(=O)CO)C[C@@H]3O[C@H]1C[C@H](N)[C@H](O)[C@H](C)O1 [DOXORUBICIN] | 6.07 | – | – | – | – | – | – | 6.18 | –
N=c1c2c(-c3ccccc3)c(-c3ccccc3)n(CCc3ccccc3)c2ncn1C1CCOCC1 | 6.02 | > 1000 10^-6 cm/s | 14.5 min | 10000 nM | – | – | – | – | –
N=c1c2c(-c3ccccc3)c(-c3ccccc3)n(CCc3ccccc3)c2ncn1[C@H]1CC[C@H](O)CC1 | – | > 1000 10^-6 cm/s | – | 339 nM | > 132 µM and > 65 µg/mL | 120 min | – | – | –
N=c1c2c(-c3ccccc3)c(-c3ccccc3)n(Cc3ccccc3)c2ncn1CCO | – | > 1000 10^-6 cm/s | 25.1 min | 832 nM | – | – | – | – | –
N=c1c2c(-c3ccccc3)c(-c3ccccc3)n(CCc3ccccc3)c2ncn1CCCCO | 5.35 | – | – | 4470 nM | – | 6.6 min | > 1000 ×10⁻⁶ cm/s | – | –
COc1ccc(-c2c(-c3ccc(OC)cc3)n(Cc3ccccc3)c3ncn(CCO)c(=N)c23)cc1 | < 4.70 | > 1000 10^-6 cm/s | 73.2 min | – | – | – | – | – | –
Cc1c(C)n(Cc2ccccc2)c2ncn(CCCO)c(=N)c12 | < 4.70 | 609.3 10^-6 cm/s | – | – | – | 120 min | – | – | –
CC[C@@]1(O)C(=O)OCc2c1cc1n(c2=O)Cc2cc3ccccc3nc2-1 [CAMPTOTHECIN] | 6.72 | – | – | – | – | – | – | 6.32 | 2.5
N=c1c2c(-c3ccccc3)cn(Cc3ccccc3)c2ncn1Cc1ccco1 | < 4.70 | 1737 10^-6 cm/s | 3 min | – | – | – | – | – | –
CCOC(CCCn1cnc2c(c(-c3ccccc3)c(-c3ccccc3)n2Cc2ccccc2)c1=N)OCC | – | > 1000 10^-6 cm/s | 4.3 min | 23400 nM | – | – | – | – | –
COc1ccc(CCn2cnc3c(c(-c4ccccc4)cn3Cc3ccccc3)c2=N)cc1OC | < 4.70 | > 1000 10^-6 cm/s | 2.9 min | – | – | – | – | – | –
N=c1c2c(-c3ccccc3)c(-c3ccccc3)n(Cc3ccc(OC(F)(F)F)cc3)c2ncn1[C@H]1CC[C@@H](O)CC1 | – | 1246.89 10^-6 cm/s | – | 3390 nM | – | 120 min | – | – | –
